Laboratory results reported in the EternaBench riboswitch data.

Test system: MS2 coat protein
Assay: apparent Kd, MS2 coat protein; higher = weaker binding; RNA-MaP array; FMN 200 µM where present
How it was run: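 Stalled E. coli RNA polymerase transcribed the designs on Illumina sequencing-chip clusters. SNAP-549-labelled MS2 coat protein was titrated from 0.7 or 1.5 nM, doubling to 3 µM, without and then with constant ligand, in 100 mM Tris-HCl pH 7.5, 80 mM KCl, 4 mM MgCl2, BSA, DTT, yeast tRNA and Tween-20. Per-cluster binding curves were fitted to green signal normalised to red-channel RNA signal and control-cluster median Fmax. The apparent Kd is the median of the filtered fits.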

[1] = designed as: ON switch for flavin mononucleotide, no ligand
[2] = ligand present: flavin mononucleotide, designed as: ON switch for flavin mononucleotide
[3] = designed as: OFF switch for flavin mononucleotide, no ligand
[4] = ligand present: flavin mononucleotide, designed as: OFF switch for flavin mononucleotide

Row | Sequence | apparent Kd [1] [nM] | apparent Kd [2] [nM] | apparent Kd [3] [nM] | apparent Kd [4] [nM]
1 | UUUUAAUAAUAGAAGGAGGACUUCAUGAGGAUCACCCAUGUGUUAGUACUUAGGAUAUGUAAUAACAUGAGGAUCACCCAUGUC | 44 | 42.4 |  | 
2 | UAGUCGGAGACAGGAUAUGUGACUGCAUAGUGCACAGAAGGGUCUACAUGAGGAUCACCCAUGUCACCGACCACCAAACAACAA | 552 | 33.3 |  | 
3 | UGGUACAUGGGAGGAUAUCCUCACAUGAGGAUCACCCAUGUAAAGAAUUAUAAGCCGAAAGGCAUGGAGAAGGCCCAUGUACCU | 87.6 | 16.2 |  | 
4 | AGAUGGUGAUGUUAUCUUCGUCGGACAUGAGGAUCACCCAUGUAGGAUAUGCUACUAAAAUAGUAGCAGAAGGACAUGUAUCUU |  |  | 104 | 1030
5 | GGAUAGGACAGAGGAUAUACCGAUAGGAGAUACUAUCGACUAUUCCUCACAUGAGGAUCACCCAUGUAGAAGGCUGUCCUAUCG |  |  | 16.9 | 58.1
6 | ACCUCACAUGAGGAUCACCCAUGUCAGGAUAUACAAACCGUGAUAAGACACGGUCGUAGUAGAAGGGACUAUGG |  |  | 69.5 | 24.9
7 | GUCAUUAAACAGAAGGUGUAGUACAUGAGGAUCACCCAUGUAUAACUAACUAAAUUUGUAAUUAACAAGGAUAUGUACUAAUCG | 6.58 | 6.63 |  | 
8 | CCAGGCUUCGAGAAGGACAUGAGGAUCACCCAUGUGCGUGUAAAACAGCCGUGAGGCUGCAUCAUGUAGGAUAUCGGAGUCUGC |  |  | 293 | 88.9
9 | GUCGAGUGAGGAUAUGGUGAGUAGUGCCUGAGCGCUGCUCACCAGAAGGCACAUGAGGAUCACCCAUGUAUAGC |  |  |  | 29
10 | GCAAGGCAUGUAGGAUAUCGAGCUCAAAGAGCUCGAGAAGGACAUGAGGAUCACCCAUGUGCUCACAGACAGUGAGCGCCUUGC |  |  | 18.4 | 44.4
11 | AACCUGGUAAAUAAACUCAAUUACAUGAGGAUCACCCAUGUAUAGGAUAUGCAGUGGAAUACACUGCAGAAGGAUACAUCCAGG |  |  | 18 | 60.9
12 | UUCGUGCAGCUUUGCUGUACGCGUACAUGAGGAUCACCCAUGUAGGAUAUGGUACGCUUUGUGUGCUAGAAGGAUAUGGAGAGG |  |  | 18.8 | 18.6
13 | UCGUUAUAUGAAGGAUAUACUUAACAUGAGGAUCACCCAUGUGGUGUUGUGAGUGAGUGAGUUUAGUAGAAGGUCAAUUCUUUU |  |  | 212 | 214
14 | AUAAUGCGAGGAUAUACAUGAGGAUCACCCAUGUAAUUCAAUCGGAGAGCCACAUUUCGUAGAAGGUGCAUUAA |  |  | 15.7 | 21.4
15 | CCCGCGAUGUCAGGAUAUAGUCGGAGGUUCAGACUAGAAGGGACAUGAGGAUCACCCAUGUGCGUGAAAAUUUAAAACCUAGGU |  |  | 51.5 | 191
16 | UACAUGAGGAUCACCCAUGUUUUGUCGUGUAUGGUAUUUAUCUAGGAUAUCAAUUGAGUUAUUUAUGAGAAGGAGAAUAUUAAU |  |  | 41.7 | 44
17 | UUGAGGUCAGGAUAUGCAUGGCGGGACUUGCGUCGUGGCGUGGAGAAGGGACAUGAGGAUCACCCAUGUGGAGG |  |  | 129 | 94.9
18 | GUAUGGAUUACAGGAUAUGUUAGUUUUAAGUGUAUUGGUUAUUACUUAAUUACAGAAGGGUAUUACAUGAGGAUCACCCAUGUA | 16 | 11.5 |  | 
19 | GGAUAGGACAGAGGAUAUACGCGCUAGAGAUACUAGCAAAAUUUCCUCACAUGAGGAUCACCCAUGUAGAAGGCUGUCCUAUCG |  |  | 20.1 | 580
20 | ACAUGAGGAUCACCCAUGUACAUGGGUUUAAUUGUGUGUUACGAGGAUAUGUAUUUGAAUUUACAACAGAAGGUGUAUUACUGU |  |  | 811 | 610
21 | CCAGCGUGUGUGAGGAUAUGCUGGUCCUUGGAUCAGCAGAAGGCACAUGAGGAUCACCCAUGUGAGGACGUUGG |  |  | 22.4 | 94.5
22 | GCUAUCGGGUGAGGAUAUAUGAUUGUGAUUAAAAUAGAAGGCAUCUCAGAAGACAUGAGGAUCACCCAUGUAGUUAAGAUGGCU | 15.3 | 12.8 |  | 
23 | UGAUAACAUGAGGAUCACCCAUGUCAGGAUAUAAAUUGAGCUCCUUGGACGCCACCGUUUAGAAGGGACGCAUG |  |  | 23.7 | 22.7
24 | ACCUAUUUGGAGAAGGCCAGAAUGAUUAGGCUAAGGCGUGAUCCUGCAUGGAGGAUAUCCAAAACAUGAGGAUCACCCAUGUUC | 130 | 71.2 |  | 

Row | Sequence | apparent Kd [1] [nM] | apparent Kd [2] [nM] | apparent Kd [3] [nM] | apparent Kd [4] [nM]
25 | GCAUGAGACUAAGGAUAUGAUGUACCUAUAUGUGACAUGAGGAUCACCCAUGUGGUAAGUAUGAUUCAGAAGGUAGAGACAUGC | 33.7 | 21.3 |  | 
26 | GCAGGAUAAGUGAGGAUAUACCUAUGGAUACAUAGGUAGAAGGUACAUGAGGAUCACCCAUGUUCCUUACCUGC |  |  | 11.9 | 13.4
27 | CGGUGCUGAGGAUAUACAUGAGGAUCACCCAUGUGUGCCAGCUAGCUGACUGGCGCUUGUAGAAGGCAGUACUG |  |  | 12.1 | 24.4
28 | AAGGCCUAUUCCAGGACUAUCGUACUAGAAGGGUGACCUGACAUGAGGAUCACCCAUGUACGGGCACAGGAUAUAGAUGAAAGG | 50.1 | 11.3 |  | 
29 | AGUUUUUAUGUCAGGAUAUCAGUAGGUCUCCCGGAUGAGAAGGGACAUGAGGAUCACCCAUGUAACCAAAGAGC |  |  | 15.6 | 18.5
30 | UUGGACGUCGUAGGAUAUGUAGGAUAUUCCUACAUGAGGAUCACCCAUGUUGACAUGGAAGAAGGACAGAAGGACAAUGUCCAU | 414 | 7.5 |  | 
31 | GAGAUGUGAGGAUAUCUAGACCGCGGAAGAGCCGCAGUCCGAGAGAAGGCACAUGAGGAUCACCCAUGUGAUGA |  |  | 33.4 | 61.2
32 | UGAAAUCAUGUAGGAUAUGCAUGGCGAAGCUACGCAGAAGGACAUGAGGAUCACCCAUGUUAUAGCUACCCAGUUUGGUGGCAA |  |  | 49.8 | 151
33 | UAUAAUCGAGGAUAUACAUGAGGAUCACCCAUGUGUUGCCGCGUGAUGUGUUUGUCAGGUAGAAGGCGAUUAUA |  |  | 200 | 43.8
34 | AUUAAUAAGUAGAAGGACGGAGAGUAUGAAGUCGUAGGAUAUACAAUAGACAUGAGGAUCACCCAUGUAUGUUGGGUGUGAAUG |  |  | 376 | 254
35 | UUAUGAUUAAGAGGAUAUAUACAACAUGAGGAUCACCCAUGUACCCAUGUAGUAGAAGGUUUAUUUUUAUAUAAUAAUAUAAUU | 115 | 64.9 |  | 
36 | AUCCUGCGAGGAUAUACAUAGUUUUUUUCGUUUUGUCUCGAACAUGAGGAUCACCCAUGUAGAAGGUGCUUCAC |  |  | 71.5 | 66.9
37 | GACUAGGCAGGAUAUACAUGAGGAUCACCCAUGUGUCUGCGUUAAGCACGUGAAGACGGUAGAAGGGCCUUCAC |  |  | 11.6 | 13.5
38 | AUUAUAAAGUCAGGAUAUCGGUUUAUAAUAUUACGAGAAGGGACAUGAGGAUCACCCAUGUAUUAACACUACUAUGUCAACUAA |  |  | 46.6 | 43.4
39 | CUGGCCCAGCCCGCCUAGUUCGGGAGAAGGAGGAGACAUGAGGAUCACCCAUGUGGCCUUAUCUCCUAGGAUAUCCCGGCGGGU |  |  | 5.32 | 17.9
40 | AUGAGCAACACAGGAUAUCUACGUGACAGAGCGAGAGAAGGGUGGGCCCAUGACUUACAUGAGGAUCACCCAUGUAGCUCCAAA | 39.9 | 97.2 |  | 
41 | GUAGCAUAGGGAGGAUAUUCAUAUAAUAAAUAAACAUGAGGAUCACCCAUGUGGCGAAAGCCUUGGGAGAAGGCCCAAUGCUAC | 866 | 36.2 |  | 
42 | CUAUUUAAGCAGAAGGCGUGGGAAAGAUUUACACGAGGAUAUGCGAUAACGGCGUAUGACAUGAGGAUCACCCAUGUACGUGCG | 7.22 | 4.47 |  | 
43 | CGCUAGUCAGGAUAUACGAACAUGUCAAAAGACGUGAAGGGACAUGAGGAUCACCCAUGUAGAAGGGACUAGCU |  |  | 27 | 182
44 | CAUUCCCGUCGAGGAUAUAUUAUAUGACAACAAACACAUACAUGAGGAUCACCCAUGUCCCAUGUAUAGAAGGCGACCUGCGUC | 46.6 | 99.3 |  | 
45 | CAGCAAUGUGAGAAGGCUGCUCCGAUAAGGAGCAGAGGAUAUUACAUGAGGAUCACCCAUGUAUGAACCAAUAGCUGAAAUAAA |  |  | 6.01 | 28.3
46 | UGGAUGUAGGAGAAGGAGGACUUCAUGAGGAUCACCCAUGUGUUAGUACUUAGGAUAUUUGACAACAUGAGGAUCACCCAUGUG | 105 | 96.4 |  | 
47 | CCGCGCUGUCGAGAGGAUAUGCGGUGAUGGACAUGAGGAUCACCCAUGUUAGCGAUAGCAUUACUGUAGAAGGCUCUACGGCGGC | 16.6 | 17.3 |  | 
48 | AAAACAUGAGGAUCACCCAUGUAAAGAUCGGUUAAUAGAGGUGAGGAUAUACGAACUUUUGGGUAGUAGAAGGCACUGGGUACA | 58.1 | 44 |  | 
